{"data": "Experimental data pooled from the literature", "target": "Mitogen-activated protein kinase 9 (MAPK9, Homo sapiens, UniProt P45984)", "note": "Protocols differ between the studies behind these lines."}
{"SMILES": "CC(C)(C)C(=O)c1sc(NC2CCCCC2)nc1N", "test": "enzyme activity, inhibitor", "setting": "10 µM", "endpoint": "remaining activity", "result": "90%"}
{"SMILES": "N#CC1c2c([nH]c3c(Cl)c(Cl)ccc23)C(=O)NC12CCCCC2 (racemic)", "test": "thermal stability, DSF", "setting": "10 µM", "endpoint": "ΔTm", "result": "0.7 °C"}
{"SMILES": "O=C1CCc2cc(Nc3cc(OC4CCOCC4)c([N+](=O)[O-])cc3Cl)ccc2N1", "test": "cell-free assay, competition with immobilised ligand", "setting": "1 µM", "endpoint": "remaining binding", "result": "86%"}
{"SMILES": "CC/C(=N\\NC(=O)NCc1cccc(O)c1)c1ccc(O)c(C)c1O", "test": "enzyme activity, inhibitor", "setting": "0.1 µM", "endpoint": "inhibition", "result": "-4.8%"}
{"SMILES": "COc1cc2ncnc(Nc3ccc(Oc4ccccc4)cc3C)c2cc1OC", "test": "enzyme activity, inhibitor", "setting": "1 µM", "endpoint": "inhibition", "result": "5%"}
{"SMILES": "Clc1ccc(Nc2nnc(Cc3ccncc3)c3ccccc23)cc1", "test": "cell-free assay", "setting": "0.5 µM", "endpoint": "remaining signal", "result": "97.5%"}
{"SMILES": "CC(=O)Nc1c(C(C)=O)c(=O)n(C)c2nc(-c3ccc(Cl)cc3Cl)c(-c3ccc(Cl)cc3)cc12", "test": "cell-free assay, competition with immobilised ligand", "setting": "1 µM", "endpoint": "remaining binding", "result": "100%"}
{"SMILES": "CCN1CCC2(CC1)NC(=O)c1c(c3ccc(Cl)c(Cl)c3n1C)C2C#N (racemic)", "test": "thermal stability, DSF", "setting": "10 µM", "endpoint": "ΔTm", "result": "-0.1 °C"}
{"SMILES": "Oc1cccc(-c2nc(N3CCOCC3)c3oc4ncccc4c3n2)c1", "test": "enzyme activity, inhibitor", "setting": "10 µM", "endpoint": "remaining activity", "result": "100%"}
{"SMILES": "CC(C)(O)[C@H]1CC[C@H](Nc2ccc3ncc(-c4cccc(C(F)(F)F)c4)n3n2)CC1", "test": "enzyme activity, inhibitor", "setting": "1 µM", "endpoint": "remaining activity", "result": "109%"}
{"SMILES": "COc1ccc2c(O[C@@H]3C[C@H]4C(=O)N[C@]5(C(=O)O)CC5/C=C\\CCCCC[C@H](NC(=O)OC5CCCC5)C(=O)N4C3)cc(-c3csc(NC(=O)C(C)C)n3)nc2c1C (some centres unmarked)", "test": "cell-free assay, competition with immobilised ligand", "setting": "1 µM", "endpoint": "remaining binding", "result": "71%"}
{"SMILES": "COc1cc(Nc2cnc(C#N)c(O[C@H](C)CN(C)C)n2)ncc1-c1cnn(C)c1", "test": "enzyme activity, inhibitor, radiometric", "setting": "10 µM", "endpoint": "remaining activity", "result": "79%"}
{"SMILES": "O=C(Nc1cnn(-c2csc(C(=O)NC3COC3)c2)c1)Nc1c(F)cccc1Cl", "test": "enzyme activity, inhibitor", "setting": "5 µM", "endpoint": "remaining activity", "result": "22.7%"}
{"SMILES": "COc1cc(/C=C/C(=O)CC(=O)/C=C/c2ccc(O)c(OC)c2)ccc1O", "test": "enzyme activity, inhibitor", "setting": "1 µM", "endpoint": "activity vs control", "result": "104%"}
{"SMILES": "CC(C)CC(=O)N1CCc2nc(-c3ccc(Br)cc3)nc(N(C)Cc3ccccc3)c2C1", "test": "cell-free assay, competition with immobilised ligand", "setting": "0.1 µM", "endpoint": "remaining binding", "result": "72%"}
{"SMILES": "Cc1ccc(NC(=O)c2ccc(CN3CCN(C)CC3)cc2)cc1Nc1nc(-c2cccnc2)cs1", "test": "cell-free assay", "setting": "0.5 µM", "endpoint": "remaining signal", "result": "110%"}
{"SMILES": "Nc1ncnc2occ(-c3ccc(NC(=O)Nc4cc(C(F)(F)F)ccc4F)cc3)c12", "test": "cell-free assay, inhibitor", "setting": "20 µM", "endpoint": "remaining signal", "result": "0%"}
{"SMILES": "C[C@@H](c1cccc(C#N)c1)n1cc(Cl)cc(C(N)=O)c1=N", "test": "cell-free assay, competition with immobilised ligand", "setting": "1 µM", "endpoint": "remaining binding", "result": "82%"}
{"SMILES": "CCN(CC)CCNC(=O)c1c(C)[nH]c(/C=C2\\C(=O)Nc3ccc(F)cc32)c1C", "test": "cell-free assay", "setting": "0.5 µM", "endpoint": "remaining signal", "result": "96.7%"}
{"SMILES": "CC(C)(O)c1cncc(-c2nc3ccc(F)cc3n2C2CC2)c1", "test": "cell-free assay, competition with immobilised ligand", "setting": "1 µM", "endpoint": "remaining binding", "result": "100%"}
{"SMILES": "CN1CCC2(CC1)NC(=O)c1c(c3ccc(Cl)c(Cl)c3n1C)C2C#N (racemic)", "test": "thermal stability, DSF", "setting": "10 µM", "endpoint": "ΔTm", "result": "-0.2 °C"}
{"SMILES": "CN(C)C(=O)Cn1cc(-c2nc([C@@](C)(c3ccc(-c4cnc(N)nc4)cc3)C3CC3)no2)cn1", "test": "cell-free assay, competition with immobilised ligand", "setting": "1 µM", "endpoint": "remaining binding", "result": "75%"}
{"SMILES": "Cn1c2c(c3ccc(Cl)c(Cl)c31)C(C#N)C1(CCNCC1)NC2=O (racemic)", "test": "thermal stability, DSF", "setting": "10 µM", "endpoint": "ΔTm", "result": "0.2 °C"}
